From ChEMBL document CHEMBL1158565, “Antagonism of 4-substituted 1,4-dihydropyridine-3,5-dicarboxylates toward voltage-dependent L-type Ca2+ channels Ca V 1.3 and Ca V 1.2” (Bioorg Med Chem, 2010)

How the values were obtained:
[1] = Selectivity ratio of antagonist activity at rat Cav1.3 to antagonist activity at rabbit Cav1.2 at 10 nM; assay type: functional
Summary of the method: (§1)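 Percent inhibition of Cav1.3 current was divided by that of Cav1.2 at the same concentration. Currents were from whole-cell patch clamp in transiently transfected tsA201 cells: Ba2+ bath, pH 7.4, steps from -60 mV, about 22 °C.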

[2] = target: Voltage-dependent L-type calcium channel subunit alpha-1D (Rattus norvegicus) (UniProt P27732); assay: Antagonist activity at rat Cav1.3 expressed in HEK293 cells assessed as inhibition of voltage pulse-induced calcium current at 10 nM by FLIPR calcium 4 assay; assay type: functional, cell-based; details: in the assay text read “by whole-cell patch-clamp recording” for “by FLIPR calcium 4 assay”
Summary of the method: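 Whole-cell patch clamp on tsA201 cells transiently cotransfected with rabbit Cav1.2 α1C or rat Cav1.3 α1D, Cavβ3 and Cavα2δ-1 (1:1:1) plus GFP. GFP cells were recorded after replating at 48 h. Bath (mM): 110 NaCl, 1 MgCl2, 10 BaCl2, 10 HEPES, 10 glucose, 20 CsCl, pH 7.4. Compound was diluted from DMSO stock and perfused. Pulses ran from -60 mV to +10 or 0 mV with tetrodotoxin at about 22 °C. Read-out was percent current inhibition.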

[3] = target: T1, Voltage-dependent L-type calcium channel subunit alpha-1C (Oryctolagus cuniculus, UniProt P15381); assay: Antagonist activity at rabbit Cav1.2 expressed in tsA201 cells assessed as inhibition of voltage pulse-induced calcium current at 10 nM by whole-cell patch-clamp recording
[4] = target: T1, Voltage-dependent L-type calcium channel subunit alpha-1C; assay: Antagonist activity at rabbit Cav1.2 expressed in HEK293 cells assessed as inhibition of voltage pulse-induced calcium current at 1000 nM by FLIPR calcium 4 assay; assay type: functional, cell-based
[5] = target: Voltage-dependent L-type calcium channel subunit alpha-1D (Rattus norvegicus) (UniProt P27732); assay: Antagonist activity at rat Cav1.3 expressed in HEK293 cells assessed as inhibition of voltage pulse-induced calcium current at 10 nM by whole-cell patch-clamp recording
[6] = Selectivity ratio of IC50 for Cav1.2 to IC50 for Cav1.3
[7] = target: T1, Voltage-dependent L-type calcium channel subunit alpha-1C; assay: Antagonist activity at rabbit Cav1.2 expressed in tsA201 cells assessed as inhibition of voltage pulse-induced calcium current at 500 nM by whole-cell patch-clamp recording
[8] = Selectivity ratio of antagonist activity at rat Cav1.3 to antagonist activity at rabbit Cav1.2 at 500 nM; assay type: functional; summary of the method: as §1
[9] = target: Voltage-dependent L-type calcium channel subunit alpha-1D (Rattus norvegicus) (UniProt P27732); assay: Antagonist activity at rat Cav1.3 expressed in tsA201 cells assessed as inhibition of voltage pulse-induced calcium current at 500 nM by whole-cell patch-clamp recording

T1 sequence (P15381 whole entry): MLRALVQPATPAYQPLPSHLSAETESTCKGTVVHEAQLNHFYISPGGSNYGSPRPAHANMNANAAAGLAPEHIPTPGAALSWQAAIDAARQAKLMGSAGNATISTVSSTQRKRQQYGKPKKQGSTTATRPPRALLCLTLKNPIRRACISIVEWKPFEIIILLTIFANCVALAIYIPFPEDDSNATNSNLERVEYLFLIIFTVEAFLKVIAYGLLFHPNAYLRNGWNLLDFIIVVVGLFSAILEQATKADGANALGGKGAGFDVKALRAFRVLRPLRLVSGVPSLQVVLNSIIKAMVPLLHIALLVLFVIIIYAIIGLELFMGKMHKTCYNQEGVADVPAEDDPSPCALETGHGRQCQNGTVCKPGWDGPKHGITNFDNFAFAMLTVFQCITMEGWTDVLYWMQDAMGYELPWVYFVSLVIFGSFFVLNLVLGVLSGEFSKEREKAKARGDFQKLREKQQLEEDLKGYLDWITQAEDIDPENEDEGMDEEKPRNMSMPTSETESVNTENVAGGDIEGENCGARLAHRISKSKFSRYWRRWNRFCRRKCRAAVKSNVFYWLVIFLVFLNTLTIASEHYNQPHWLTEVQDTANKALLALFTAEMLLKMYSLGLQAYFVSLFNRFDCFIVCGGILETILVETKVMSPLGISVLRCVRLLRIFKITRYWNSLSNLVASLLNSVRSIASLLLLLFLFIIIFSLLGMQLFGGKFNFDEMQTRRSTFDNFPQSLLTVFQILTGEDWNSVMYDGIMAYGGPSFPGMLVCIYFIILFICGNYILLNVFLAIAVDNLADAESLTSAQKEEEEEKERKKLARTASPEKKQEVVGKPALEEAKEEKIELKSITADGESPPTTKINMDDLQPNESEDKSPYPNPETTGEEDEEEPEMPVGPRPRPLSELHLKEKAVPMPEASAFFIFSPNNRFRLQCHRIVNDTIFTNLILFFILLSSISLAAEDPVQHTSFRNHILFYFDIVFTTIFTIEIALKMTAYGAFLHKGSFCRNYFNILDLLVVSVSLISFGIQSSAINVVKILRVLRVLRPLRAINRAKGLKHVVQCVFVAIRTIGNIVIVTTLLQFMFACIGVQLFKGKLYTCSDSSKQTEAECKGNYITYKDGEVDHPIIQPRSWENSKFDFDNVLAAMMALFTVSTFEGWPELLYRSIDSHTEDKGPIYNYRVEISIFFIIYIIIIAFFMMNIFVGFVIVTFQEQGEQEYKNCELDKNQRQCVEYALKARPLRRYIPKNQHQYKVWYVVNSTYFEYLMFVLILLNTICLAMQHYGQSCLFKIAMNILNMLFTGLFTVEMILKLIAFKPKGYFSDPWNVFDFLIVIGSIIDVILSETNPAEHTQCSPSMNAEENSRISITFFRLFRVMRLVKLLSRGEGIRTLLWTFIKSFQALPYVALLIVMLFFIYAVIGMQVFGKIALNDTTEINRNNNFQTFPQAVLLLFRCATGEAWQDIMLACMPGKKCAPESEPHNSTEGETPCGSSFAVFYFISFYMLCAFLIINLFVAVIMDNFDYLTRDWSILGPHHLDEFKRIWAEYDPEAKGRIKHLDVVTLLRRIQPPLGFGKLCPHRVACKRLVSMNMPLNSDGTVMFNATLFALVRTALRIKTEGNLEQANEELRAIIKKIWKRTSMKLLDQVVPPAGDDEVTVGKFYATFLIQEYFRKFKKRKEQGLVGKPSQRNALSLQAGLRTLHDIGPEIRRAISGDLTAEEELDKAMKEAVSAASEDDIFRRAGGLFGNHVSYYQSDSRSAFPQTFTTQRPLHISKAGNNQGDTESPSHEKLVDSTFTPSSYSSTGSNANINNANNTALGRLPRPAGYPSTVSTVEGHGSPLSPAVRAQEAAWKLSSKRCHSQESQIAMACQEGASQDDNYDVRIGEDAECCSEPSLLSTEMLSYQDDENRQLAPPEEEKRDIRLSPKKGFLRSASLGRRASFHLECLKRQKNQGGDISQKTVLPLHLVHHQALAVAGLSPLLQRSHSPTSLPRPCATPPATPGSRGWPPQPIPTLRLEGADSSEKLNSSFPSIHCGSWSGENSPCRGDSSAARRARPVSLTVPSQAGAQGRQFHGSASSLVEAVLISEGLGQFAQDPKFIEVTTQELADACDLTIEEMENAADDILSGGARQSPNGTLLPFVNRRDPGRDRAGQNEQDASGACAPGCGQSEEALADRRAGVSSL
Voltage-dependent L-type calcium channel subunit alpha-1D (Rattus norvegicus), sequence (P27732 whole entry, the tested form may be a part): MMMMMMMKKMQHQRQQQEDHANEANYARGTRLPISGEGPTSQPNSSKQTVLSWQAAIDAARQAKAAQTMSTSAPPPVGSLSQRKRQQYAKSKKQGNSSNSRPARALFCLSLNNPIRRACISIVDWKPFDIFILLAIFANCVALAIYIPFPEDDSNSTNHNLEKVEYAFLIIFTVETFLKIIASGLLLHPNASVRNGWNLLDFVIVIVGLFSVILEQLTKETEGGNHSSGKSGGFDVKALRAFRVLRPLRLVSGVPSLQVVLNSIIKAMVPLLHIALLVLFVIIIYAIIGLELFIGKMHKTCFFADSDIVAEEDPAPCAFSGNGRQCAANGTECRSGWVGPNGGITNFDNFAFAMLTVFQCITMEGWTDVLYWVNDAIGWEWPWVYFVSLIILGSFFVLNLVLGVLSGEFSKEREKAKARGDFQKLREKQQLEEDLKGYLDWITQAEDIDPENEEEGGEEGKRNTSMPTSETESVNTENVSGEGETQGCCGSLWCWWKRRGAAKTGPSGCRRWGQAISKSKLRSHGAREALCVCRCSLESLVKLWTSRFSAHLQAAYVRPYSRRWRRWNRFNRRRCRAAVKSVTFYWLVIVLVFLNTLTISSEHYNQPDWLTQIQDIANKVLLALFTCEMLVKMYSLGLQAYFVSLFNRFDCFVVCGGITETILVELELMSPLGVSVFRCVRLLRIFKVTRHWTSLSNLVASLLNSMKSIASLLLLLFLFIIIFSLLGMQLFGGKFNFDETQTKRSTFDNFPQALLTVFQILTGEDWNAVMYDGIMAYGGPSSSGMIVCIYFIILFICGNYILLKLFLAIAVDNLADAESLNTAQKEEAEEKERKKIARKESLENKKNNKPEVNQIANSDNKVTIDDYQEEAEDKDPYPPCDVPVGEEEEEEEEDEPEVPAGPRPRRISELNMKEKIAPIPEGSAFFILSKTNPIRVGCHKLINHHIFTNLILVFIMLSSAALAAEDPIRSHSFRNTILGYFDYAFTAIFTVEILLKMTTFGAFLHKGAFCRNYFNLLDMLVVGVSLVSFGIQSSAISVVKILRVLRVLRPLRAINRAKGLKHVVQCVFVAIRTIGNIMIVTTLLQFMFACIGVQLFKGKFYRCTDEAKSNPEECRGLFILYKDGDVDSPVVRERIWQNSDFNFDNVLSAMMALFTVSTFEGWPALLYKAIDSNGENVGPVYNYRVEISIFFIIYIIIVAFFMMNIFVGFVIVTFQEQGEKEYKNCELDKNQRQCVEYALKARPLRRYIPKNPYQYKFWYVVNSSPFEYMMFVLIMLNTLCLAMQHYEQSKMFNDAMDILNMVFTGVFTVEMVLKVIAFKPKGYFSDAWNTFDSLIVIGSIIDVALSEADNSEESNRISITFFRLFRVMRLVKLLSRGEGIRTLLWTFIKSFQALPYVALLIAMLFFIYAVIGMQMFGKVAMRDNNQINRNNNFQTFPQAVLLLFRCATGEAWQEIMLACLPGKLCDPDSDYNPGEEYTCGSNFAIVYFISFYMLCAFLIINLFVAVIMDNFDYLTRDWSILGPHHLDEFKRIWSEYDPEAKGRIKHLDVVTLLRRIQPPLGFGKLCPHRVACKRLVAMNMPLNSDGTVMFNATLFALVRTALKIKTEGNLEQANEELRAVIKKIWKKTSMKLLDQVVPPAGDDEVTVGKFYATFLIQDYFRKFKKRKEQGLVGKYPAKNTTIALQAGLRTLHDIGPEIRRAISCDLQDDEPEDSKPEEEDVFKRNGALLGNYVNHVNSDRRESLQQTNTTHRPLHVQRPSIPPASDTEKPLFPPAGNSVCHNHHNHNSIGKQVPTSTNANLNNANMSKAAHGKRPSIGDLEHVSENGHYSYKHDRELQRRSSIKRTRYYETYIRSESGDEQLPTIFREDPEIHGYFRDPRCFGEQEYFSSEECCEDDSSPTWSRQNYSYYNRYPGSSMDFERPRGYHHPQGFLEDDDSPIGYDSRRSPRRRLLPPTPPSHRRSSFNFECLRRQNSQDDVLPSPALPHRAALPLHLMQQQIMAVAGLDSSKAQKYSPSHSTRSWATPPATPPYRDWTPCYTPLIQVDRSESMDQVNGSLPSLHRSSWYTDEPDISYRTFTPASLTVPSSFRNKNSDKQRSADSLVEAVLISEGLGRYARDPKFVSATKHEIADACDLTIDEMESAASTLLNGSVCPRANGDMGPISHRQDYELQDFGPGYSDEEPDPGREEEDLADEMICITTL

## CCOC(=O)C1=C(C)NC(C)=C(C(=O)OC)C1c1ccccc1[N+](=O)[O-] (stereo unspecified)
[1]
  Selectivity ratio: 0.63
[2]
  inhibition: 26%
[3]
  inhibition at 0.01 µM: 41%

## CCOC(=O)C1=C(CC)NC(CC)=C(C(=O)OCC)C1c1ccc([N+](=O)[O-])cc1
[4]
  inhibition at 1 µM: 58%

## CCOC(=O)C1=C(C)NC(C)=C(C(=O)OCC)C1c1cccc([N+](=O)[O-])c1
[1]
  Selectivity ratio: 1.34
[5]
  inhibition: 43%
[3]
  inhibition at 0.01 µM: 32%

## COCCOC(=O)C1=C(C)NC(C)=C(C(=O)OC(C)C)C1c1cccc([N+](=O)[O-])c1 (stereo unspecified)
[6]
  Ratio IC50: 20

## CCOC(=O)C1=C(C)NC(C)=C(C(=O)OCC)C1c1cc2cc(Br)ccc2[nH]1
[7]
  inhibition at 0.5 µM: 42%
[8]
  Selectivity ratio: 1.03
[9]
  inhibition: 43%
